From PMC6051889 (ACS chemical neuroscience, 2018)

Key:
[1] = Plasma pharmacokinetics in mice; assay type: in vivo; conditions: BALB/c mouse, IV
Summary of the method: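 Balb/c mice received a single IV or oral-gavage dose, with low-dose isoflurane restraint for gavage. Each mouse gave one time point: 3 mice per point, 10 time points. Blood was taken by cardiac puncture under deep isoflurane anaesthesia, and plasma was assayed for parent compound by validated LC-MS/MS.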

[2] = Plasma stability, mouse plasma
[3] = IV doses 30–60 mg/kg, within 5 min, Male CD1 mice; cited from earlier work

Compound	time until completely consumed in plasma [1]	remaining at 4 h, 50 μM [2]	microsomal degradation (Microsomal stability; in the absence of NADPH)	material metabolized (Microsomal stability; mouse, rat and human NADPH-charged microsomes, 2 h, 0.50 μM)	in vivo antinociceptive activity (hotplate) [3]
CC(C)C[C@H](NC(=O)[C@H](Cc1ccccc1)NC(=O)CNC(=O)CNC(=O)[C@@H](N)Cc1ccc(O)cc1)C(=O)O [Compound 1, Leu-enkephalin]	≤ 5 min	> 90%	slowly degraded	38–50%	
[D-Pen^2,D-Pen^5]-enkephalin [DPDPE]					demonstrated in vivo antinociceptive activity
